Rpn11 block: blocks the human proteasome subunit Rpn11 | human 26S proteasome, Ub4-pepOG fluorescence polarization; 20S core pre-blocked with epoxomicin | inhibition, % at 20 µM | AID 588493 | 360,000 tested, 0.59% active;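 active means inhibition at 20 µM, scaled to each plate's controls, above about 33%, limit read from the data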
SUMO1-SIM PPI: SUMO1-SIM interaction modulation; SUMO1 binding to a labelled peptide, TR-FRET, 1 h; 360,000 tested, 0.33% active; inhibition, % at 20 µM; in the data active means inhibition above about 37%
Target sequence (P63165 whole entry, looked up): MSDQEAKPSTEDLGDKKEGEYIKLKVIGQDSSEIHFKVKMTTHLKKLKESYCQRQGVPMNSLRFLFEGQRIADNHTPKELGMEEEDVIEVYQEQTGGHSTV
LMPTP inh: blocks human LMPTP phosphatase; P24666; recombinant LMPTP-A, OMFP fluorogenic substrate, fluorescence intensity; inhibition, % at 20 µM; 360,000 tested, 0.22% active; AID 651560;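 active means compounds that cut the enzyme signal by at least half of the control window in the single-dose screen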;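 further: plate controls were DMSO wells with enzyme plus substrate for no effect and substrate without enzyme for full effect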
Target sequence (P24666 whole entry, looked up): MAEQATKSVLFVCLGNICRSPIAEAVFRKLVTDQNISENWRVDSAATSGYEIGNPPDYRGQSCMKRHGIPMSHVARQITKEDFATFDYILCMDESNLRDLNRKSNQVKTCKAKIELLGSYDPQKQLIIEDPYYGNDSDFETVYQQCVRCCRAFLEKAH
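Buffer or medium: Bis-Tris pH 6.0, DTT, detergent; Assay system: LMPTP-A enzyme; Quantity: 0.625 nM enzyme; Detection: endpoint fluorescence intensity; Times: 50 min dark incubation at room temperature; Controls: substrate-only low control, DMSO enzyme-plus-substrate high control; Doses: single 20 µM dose; Read-out: percent inhibition versus substrate-only and uninhibited controls; Reagent: 400 µM OMFP.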
DNMT1 block: blocks human DNA methyltransferase DNMT1; inhibition (reported as % activation of signal), % at 10 µM; DNMT1 molecular beacon, Hinp1I cleavage, fluorescence; 360,000 tested, 0.83% active; P26358; in the data active means inhibition above about 50%
Scp1 inh: Scp-1 (human) phosphatase inhibition; Recombinant Scp1, phosphopeptide, malachite green phosphate absorbance; inhibition, % at 20 µM; Q9GZU7; 340,000 tested, 0.88% active;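 active means inhibition above about 50% at 20 µM, limit read from the data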;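 further: plate controls were DMSO wells with enzyme for no effect and wells lacking enzyme for full effect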
Target sequence (Q9GZU7 76-261 limits assumed): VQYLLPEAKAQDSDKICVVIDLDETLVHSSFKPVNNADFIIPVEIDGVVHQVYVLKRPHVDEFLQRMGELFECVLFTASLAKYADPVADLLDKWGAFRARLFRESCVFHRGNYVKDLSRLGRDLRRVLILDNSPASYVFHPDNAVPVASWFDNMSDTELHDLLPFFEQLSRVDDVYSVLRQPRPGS
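System: SCP-1 catalytic domain; Reagent: Phospho 17-mer peptide substrate; Doses: one concentration, 20 µM, with 1.0% DMSO; Incubation: 45 min room-temperature reaction, 5 min colour, 30 min stabiliser; Signal: Phosphate-binding colour reagent, absorbance read at 630 nm.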
STEP inh: inhibitors of human striatal-enriched phosphatase STEP. P54829. recombinant STEP, OMFP fluorogenic substrate, fluorescence. inhibition, % at 20 µM. 360,000 tested, 0.25% active. AID 588621;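 active means inhibition at 20 µM, scaled per plate between control wells, above about 37%, limit read from the data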;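 further: 0% = DMSO with enzyme and substrate and 100% = substrate only without enzyme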
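medium = Bis-Tris buffer pH 6.0, 2.5 mM DTT, 0.005% Tween 20 | test system = STEP (striatal-enriched tyrosine phosphatase) enzyme, cell-free | measure = normalized % inhibition | compound dosing = 20 µM, 1% DMSO | also added = 25 µM OMFP | schedule = reaction 20 min, ambient temperature | measured by = fluorescence read at 480 nm ex / 540 nm em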
DNMT1 interf DR: beacon fluorescence artifact, dose response counter-screen; shares compounds with DNMT1 block; 200 tested, under 10 active; IC50, µM; molecular beacon fluorescence, spectral interference counter-screen; AID 602382; call rule not given here
DNMT1 confirm: DNMT1 inhibition confirmation, single concentration | shares compounds with DNMT1 block | DNMT1 molecular beacon HinP1I cleavage, fluorescence | inhibition, % at 10 µM | 2,300 tested, 8% active | AID 602385;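 active means average inhibition of at least 30% in the single-concentration confirmation test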
Beacon interf: beacon fluorescence artifact counter-screen | 2,300 tested, 1% active | shares compounds with DNMT1 block | DNMT1 molecular beacon spectral interference counterscreen, fluorescence 485/520 | activation (fluorescence interference), % at 10 µM | AID 602387;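 active means activation of at least 30% at 10 µM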;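 further: DNMT1 catalytic domain with a HinP1I cleavage step and a FAM/dabcyl DNA beacon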
* marks the source's active call; other numbers are inactive results; · = not tested or not shown. Rows were chosen to be rich in hits. Some 2.3% of all compounds tested hit in one or more screens of this group.

SMILES | Rpn11 block | SUMO1-SIM PPI | LMPTP inh | DNMT1 block | Scp1 inh | STEP inh | DNMT1 confirm | Beacon interf | others
O=C(NC1CCS(=O)(=O)C1)Oc1ccc(Cl)cc1 (centres undefined) | 0 | -2 | -1 | 2 | -20 | 0 | · | ·
O/N=C1\CCC\C1=C/c1ccco1 | -19 | -1 | -1 | 24 | 2 | 0 | · | ·
CCOc1ccc(-n2c(SCC(=O)N3CCc4ccccc43)nnc2-c2c[nH]c3ccccc23)cc1 | 5 | 15 | 16 | 80* | 13 | 4 | -1 | -6
CCCCN1C(=O)/C(=C/C=C2/CC(C)(C)CN2C)SC1=S | · | -142 | 17 | 76* | 5 | -33 | 81* | 85*
CCOc1ccc(C(=O)Nc2ccc(N3CCCC3)cc2)cc1 | 5 | -9 | 5 | 80* | -3 | 0 | 7 | 0
O=C1c2cccc3c(O)ccc(c23)C(=O)N1Cc1ccco1 | -197 | -104 | -3 | 95* | 12 | -72 | 133* | 116*
NC(=O)C1CCN(C(=O)C2CCN(S(=O)(=O)c3ccccc3)CC2)CC1 | 7 | 1 | -3 | 81* | -7 | 0 | 5 | 1
CCc1nnc(NS(=O)(=O)c2ccc(NC(=S)NC(=O)/C=C/c3ccc(C(C)C)cc3)cc2)s1 | 24 | 27 | 4 | 62* | -10 | 0 | 33* | -4 | DNMT1 interf DR=>99
O=C(Nc1cc2nn(-c3ccccc3)nc2cc1Cl)c1ccco1 | 14 | -7 | 13 | 75* | -10 | 2 | 0 | -5
CCOc1ccc(C(=O)Nc2ccc(S(=O)(=O)N3CCOCC3)cc2)cc1OCC | 0 | 4 | -1 | -5 | -7 | -1 | · | ·
Cc1ccnc(NC(=O)COC(=O)C23CC4CC(CC(C4)C2)C3)n1 | -2 | 14 | 1 | 70* | 16 | 4 | 11 | 1
CC(C)c1ccc(NC(=O)C(c2ccccc2)N2CCN(C=O)CC2)cc1 (centres undefined) | 8 | 3 | 0 | -2 | -4 | 3 | · | ·
Nc1cc2c3ccccc3ccc2c2ccccc12 | 15 | 22 | 16 | 91* | 5 | 3 | 4 | 9
CN=C1SC(CC(=O)Nc2cc(Cl)ccc2Cl)C(=O)N1C (centres undefined) | 2 | 2 | -1 | -2 | -5 | 1 | · | ·
Cc1cnc(CNC(=O)C2(C)CCCN2CC(C)C)cn1 (centres undefined) | 2 | -5 | -2 | 5 | · | -6 | · | ·
Cc1ccc(N2NC(=O)/C(=C/c3ccc(-c4ccc(Cl)c(C(=O)O)c4)o3)C2=O)cc1C | 4 | -3 | 2 | 13 | 22 | 8 | · | ·
Cc1cc(-c2ccco2)c(C#N)c2nc3ccccc3n12 | 15 | 30 | 73* | 69* | 66* | 25 | 5 | 9
CCC1Oc2nc(SC)nnc2-c2ccccc2N1C(=O)c1ccccc1 (centres undefined) | 2 | -23 | 0 | 54* | -14 | 2 | 5 | 6
CN(Cc1cccnc1)C(=O)c1cc(COc2ccc3c(c2)CCCC3)on1 | -12 | -1 | 3 | -3 | -5 | 1 | · | ·
CC(=O)NC(CC(=O)NC(C)c1ccc(Cl)cc1Cl)c1ccccc1 (centres undefined) | -5 | 1 | -1 | 68* | -4 | -1 | 0 | 2
COc1cc(/C=C(\C#N)c2nc3ccccc3o2)ccc1O | · | -88 | 9 | 7 | 3 | 0 | · | ·
COCCNc1nc(-c2ccccc2F)c2sc(-c3ccccc3)cc2n1 | 2 | -13 | 4 | 9 | · | 3 | · | ·
O=C1C(C=Nc2ccccc2O)=C(O)c2ccccc21 | -10 | -11 | 1 | -2 | -11 | 2 | · | ·

Assay outcomes (PubChem BioAssay)
